Measurements taken from ChEMBL document CHEMBL1681740, “Quinolizidinone carboxylic acid selective M1 allosteric modulators: SAR in the piperidine series” (Bioorg Med Chem Lett, 2011).
Substitutions are numbered along the chain they refer to. Activity calls are given as the source filed them. No cut-off for these calls is given here.

What was measured:
[1] = target: T1, Muscarinic acetylcholine receptor M1 (Homo sapiens) (UniProt P11229); assay: Positive allosteric modulation at human muscarinic M1 receptor expressing CHO cells assessed as potentiation of acetylcholine-induced calcium mobilization by FLIPR assay; format: functional, cell-based
T1 sequence (whole entry): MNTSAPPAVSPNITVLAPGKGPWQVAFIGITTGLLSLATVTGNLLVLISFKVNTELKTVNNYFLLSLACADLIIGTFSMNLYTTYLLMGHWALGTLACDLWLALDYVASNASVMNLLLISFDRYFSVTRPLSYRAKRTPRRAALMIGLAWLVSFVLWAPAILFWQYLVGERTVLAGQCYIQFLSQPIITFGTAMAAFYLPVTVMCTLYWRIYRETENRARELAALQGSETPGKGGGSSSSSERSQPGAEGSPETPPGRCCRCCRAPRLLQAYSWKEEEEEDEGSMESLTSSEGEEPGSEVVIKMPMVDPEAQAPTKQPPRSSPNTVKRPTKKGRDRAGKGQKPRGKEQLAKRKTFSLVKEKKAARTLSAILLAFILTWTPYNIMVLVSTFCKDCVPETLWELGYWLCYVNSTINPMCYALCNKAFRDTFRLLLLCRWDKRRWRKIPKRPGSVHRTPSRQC
How it was run: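 CHO cells expressing human M1 receptor. Inflection point determined in the presence of an EC20 concentration of acetylcholine. Mean of at least two experiments; interassay variability ±30%.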

[2] = Plasma protein binding in rat; format: ADME, cell-free; conditions: read-out: PPB (converted)
[3] = Drug uptake in Sprague-Dawley rat CSF at 10 mg/kg, po; format: ADME, organism-based, Cerebrospinal fluid; design: dose 10 mg/kg, route oral; conditions: in vivo, read-out: Drug uptake
How it was run: (§1)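 Sprague-Dawley rats dosed orally at 10 mg/kg in 0.5% methocel. Drug levels measured by bioanalysis of plasma, brain and CSF; brain/plasma ratio derived from these. Interanimal variability under 20%.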

Brain = assay: Drug uptake in Sprague-Dawley rat brain at 10 mg/kg, po; format: ADME, organism-based; design: dose 10 mg/kg, route oral; conditions: in vivo, read-out: Drug uptake; how it was run: as §1
Mus musculus [4] = assay: Antiamnesic activity against in contextual fear conditioning B6SJL mouse modle assessed as reversal of scopolamine-induced episodic memory deficit in at 3 mg/kg; format: functional, organism-based; design: dose 3 mg/kg
How it was run: (§2)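 Contextual fear conditioning model of episodic memory in B6SJL mice; scopolamine-induced deficit; test agents given at 3, 10 and 30 mpk; read-out is reversal of the scopolamine deficit.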

[5] = Ratio of drug uptake in CSF to fraction unbound in plasma in rat; format: ADME, cell-free
How it was run: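 Sprague-Dawley rats, oral 10 mg/kg in 0.5% methocel. CSF level divided by unbound plasma level, with unbound plasma derived using rat plasma protein binding values.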

[6] = target: T1, Muscarinic acetylcholine receptor M1 (Homo sapiens); assay: Positive allosteric modulation at human muscarinic M1 receptor expressing CHO cells assessed as potentiation of acetylcholine-induced calcium mobilization at 0.1 to 1 uM by FLIPR assay; format: functional, cell-based
How it was run: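 Human M1-expressing CHO cells; calcium mobilization read-out. Acetylcholine dose–response curves run with modulator at rising concentrations from 0.1 to 1 μM; fold potentiation taken from the leftward shift of the curve.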

[7] = Distribution coefficient, log D of the compound; format: physicochemical; conditions: octanol/water
Plasma [8] = assay: Plasma concentration in Sprague-Dawley rat at 10 mg/kg, po; format: ADME, organism-based; design: dose 10 mg/kg, route oral; conditions: in vivo; how it was run: as §1
Mus musculus [9] = assay: Antiamnesic activity against in contextual fear conditioning B6SJL mouse modle assessed as reversal of scopolamine-induced episodic memory deficit in at 10 mg/kg; format: functional, organism-based; design: dose 10 mg/kg; how it was run: as §2
Mus musculus [10] = assay: Antiamnesic activity against in contextual fear conditioning B6SJL mouse modle assessed as reversal of scopolamine-induced episodic memory deficit in at 30 mg/kg; format: functional, organism-based; design: dose 30 mg/kg; how it was run: as §2
Plasma [11] = assay: Plasma concentration in B6SJL mouse at 30 mg/kg; format: ADME, organism-based; design: dose 30 mg/kg; conditions: in vivo
How it was run: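 Plasma drug levels in B6SJL mice measured after 30 mpk dosing in the contextual fear conditioning study.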

[12] = Ratio of drug uptake in brain to plasma in Sprague-Dawley rat at 10 mg/kg, po; format: ADME, organism-based; design: dose 10 mg/kg, route oral; conditions: read-out: BPR; how it was run: as §1
[13] = Plasma protein binding in human; format: ADME, cell-free; conditions: read-out: PPB (converted)
[14] = Ratio of drug uptake in CSF to fraction unbound in plasma in wild type CF-1 mouse after 30 mins; format: ADME, cell-free; conditions: 0.5 h
How it was run: (§3)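 CF-1 mice, wild type and P-gp knockout, were treated with the compound. Plasma and CSF were collected 30 minutes after treatment. The value is the CSF concentration divided by the unbound plasma concentration (CSF/U plasma ratio), reported separately for each genotype.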

[15] = Ratio of drug uptake in CSF to fraction unbound in plasma in P-gp knock out CF-1 mouse after 30 mins; format: ADME, cell-free; conditions: 0.5 h; how it was run: as §3
[16] = target: T2, Muscarinic acetylcholine receptor M1 (Rattus norvegicus) (UniProt P08482); assay: Positive allosteric modulation at rat muscarinic M1 receptor
T2 sequence (whole entry): T1 sequence (whole entry) with A5V, T254S, P309S, R320K, A337G, I413V

[17] = target: Voltage-gated inwardly rectifying potassium channel KCNH2 (Homo sapiens, UniProt Q12809); assay: Binding affinity to human ERG at <1 uM
Sequence of Voltage-gated inwardly rectifying potassium channel KCNH2 (Q12809 whole entry): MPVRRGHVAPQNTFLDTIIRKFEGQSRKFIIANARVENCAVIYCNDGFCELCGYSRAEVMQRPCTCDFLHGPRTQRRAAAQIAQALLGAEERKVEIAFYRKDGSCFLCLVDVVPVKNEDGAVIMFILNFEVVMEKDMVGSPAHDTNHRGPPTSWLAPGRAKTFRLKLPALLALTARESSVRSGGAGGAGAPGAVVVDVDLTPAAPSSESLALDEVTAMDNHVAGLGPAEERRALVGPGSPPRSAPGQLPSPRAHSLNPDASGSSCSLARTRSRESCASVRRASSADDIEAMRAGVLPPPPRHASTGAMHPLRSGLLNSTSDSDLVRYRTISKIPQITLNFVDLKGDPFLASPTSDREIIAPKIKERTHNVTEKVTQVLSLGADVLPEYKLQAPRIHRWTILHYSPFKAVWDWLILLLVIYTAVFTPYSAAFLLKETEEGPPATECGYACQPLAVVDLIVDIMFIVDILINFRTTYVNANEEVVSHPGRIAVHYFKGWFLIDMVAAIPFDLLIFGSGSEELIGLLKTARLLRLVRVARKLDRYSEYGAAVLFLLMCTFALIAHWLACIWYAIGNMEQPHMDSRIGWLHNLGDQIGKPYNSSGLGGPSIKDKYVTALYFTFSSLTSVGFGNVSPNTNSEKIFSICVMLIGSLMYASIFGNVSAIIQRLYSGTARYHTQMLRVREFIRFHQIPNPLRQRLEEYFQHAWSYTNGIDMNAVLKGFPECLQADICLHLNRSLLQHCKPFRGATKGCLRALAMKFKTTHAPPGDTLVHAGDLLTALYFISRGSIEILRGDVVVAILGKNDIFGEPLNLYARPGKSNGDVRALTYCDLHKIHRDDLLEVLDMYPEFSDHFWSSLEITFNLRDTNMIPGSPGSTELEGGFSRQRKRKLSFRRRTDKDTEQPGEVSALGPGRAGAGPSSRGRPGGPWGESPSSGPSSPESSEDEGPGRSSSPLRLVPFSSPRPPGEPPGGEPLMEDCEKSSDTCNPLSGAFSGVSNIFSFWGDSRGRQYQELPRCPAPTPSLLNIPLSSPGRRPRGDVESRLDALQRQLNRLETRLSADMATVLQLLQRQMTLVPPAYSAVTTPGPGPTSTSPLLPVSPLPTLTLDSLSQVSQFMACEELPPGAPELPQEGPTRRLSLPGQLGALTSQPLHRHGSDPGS

Structure (SMILES) | IP [1] [µM] | other results
O=C(O)c1cc(CN2CCc3ccccc3C2c2ccccc2F)c2ccccn2c1=O (stereo not drawn) | 0.15 | 
O=C(O)c1cc(CN2CCc3cnccc3C2)c2ccccn2c1=O | 0.9 | 
O=C(O)c1cc(CN2CCc3cc(Cl)ccc3C2)c2ccccn2c1=O | 0.33 | fraction unbound [2]: 0.04; concentration [3]: 86 nM; concentration (Brain): 3690 nM; Activity (Mus musculus [4]): inactive; Ratio [5]: 0.63; Activity [6]: Active; logD [7]: 2.37; concentration (Plasma [8]): 4240 nM; Activity (Mus musculus [9]): inactive; Activity (Mus musculus [10]): inactive; concentration (Plasma [11]): 16000 nM; Kp [12]: 0.86; fraction unbound [13]: 0.02
COC(=O)C1c2ccccc2CCN1Cc1cc(C(=O)O)c(=O)n2ccccc12 (stereo not drawn) | 1.7 | 
O=C(O)c1cc(CN2CCC(n3nnc4ccccc43)CC2)c2ccccn2c1=O | 6 | 
O=C(O)c1cc(CN2CCc3ccc(Cl)cc3C2)c2ccccn2c1=O | 0.63 | 
O=C(O)c1cc(CN2CCc3cc(Br)ccc3C2)c2ccccn2c1=O | 0.63 | 
O=C(O)c1cc(CN2CCc3c(Cl)cccc3C2)c2ccccn2c1=O | 0.85 | 
O=C(O)c1cc(CN2CCC(n3cnc4ccccc43)CC2)c2ccccn2c1=O | 0.55 | fraction unbound [2]: 0.24; logD [7]: 0.92; fraction unbound [13]: 0.21
O=C(O)c1cc(CN2CCC(c3ccc(Br)cc3)CC2)c2ccccn2c1=O | 1.2 | 
CSc1ccc2c(c1)CCN(Cc1cc(C(=O)O)c(=O)n3ccccc13)C2 | > 10 | 
O=C(O)c1cc(CN2CCC(c3ncccn3)CC2)c2ccccn2c1=O | 13 | 
O=C(O)c1cc(CN2CCC(c3ccncc3)CC2)c2ccccn2c1=O | 0.95 | 
CCOC(=O)C1CN(Cc2cc(C(=O)O)c(=O)n3ccccc23)Cc2ccccc21 (stereo not drawn) | 3.6 | 
O=C(O)c1cc(CN2CCC(c3nc4ccccc4[nH]3)CC2)c2ccccn2c1=O | 0.12 | fraction unbound [2]: 0.23; concentration (Plasma [8]): 132 nM; fraction unbound [13]: 0.18
O=C(O)c1cc(CN2CCc3ccccc3C2c2ccccc2)c2ccccn2c1=O (stereo not drawn) | 0.56 | 
O=C(O)c1cc(CN2CCC(c3ccccc3F)CC2)c2ccccn2c1=O | 1.7 | 

Structure (SMILES) | IP [1] [µM] | other results
O=C(O)c1cc(CN2CCC(c3ccc(F)nc3)CC2)c2ccccn2c1=O | 2.1 | 
O=C(O)c1cc(CN2CCc3ncccc3C2)c2ccccn2c1=O | 0.83 | 
O=C(O)c1cc(CN2CCc3ccncc3C2)c2ccccn2c1=O | 1.7 | 
O=C(O)c1cc(CN2CCC(c3cccc(F)n3)CC2)c2ccccn2c1=O | 2.2 | 
O=C(O)c1cc(CN2CCc3cc(F)ccc3C2)c2ccccn2c1=O | 0.78 | 
O=C(O)c1cc(CN2CCC(n3ccnc3)CC2)c2ccccn2c1=O | 1.9 | 
O=C(O)c1cc(CN2CCC(c3cnccn3)CC2)c2ccccn2c1=O | 11 | 
O=C(O)c1cc(CN2CCC(n3cccn3)CC2)c2ccccn2c1=O | 0.78 | 
O=C(O)c1cc(CN2CCC(c3cncnc3)CC2)c2ccccn2c1=O | 7 | 
O=C(O)c1cc(CN2CCC(c3cc[nH]n3)CC2)c2ccccn2c1=O | 1.5 | 
O=C(O)c1cc(CN2CCC(c3ccccc3)CC2)c2ccccn2c1=O | 1.3 | 
O=C(O)c1cc(CN2CCC(c3ccc(Cl)cc3)CC2)c2ccccn2c1=O | 0.77 | 
CCOC(=O)C1Cc2ccccc2CN1Cc1cc(C(=O)O)c(=O)n2ccccc12 (stereo not drawn) | > 100 | 
O=C(O)c1cc(CN2CCc3ncncc3C2)c2ccccn2c1=O | 1.8 | 
O=C(O)c1cc(CN2CCC(c3ccncn3)CC2)c2ccccn2c1=O | 4.3 | 
O=C(O)c1cc(CN2CCC(n3ccnn3)CC2)c2ccccn2c1=O | 1.7 | 

Further lines, with some results ahead:

IP [1] [µM] | Structure (SMILES) | other results
1.1 | Cc1ccc2c(c1)CCN(Cc1cc(C(=O)O)c(=O)n3ccccc13)C2 | 
1.7 | Cc1ccc(C2CCN(Cc3cc(C(=O)O)c(=O)n4ccccc34)CC2)cc1 | fraction unbound [2]: 0.11; concentration [3]: 28 nM; Ratio [14]: 0.37; concentration (Brain): 5780 nM; Activity (Mus musculus [4]): inactive; Ratio [5]: 0.7; Activity [6]: Active; logD [7]: 2.97; concentration (Plasma [8]): 915 nM; Ratio [15]: 0.42; Activity (Mus musculus [9]): inactive; Activity (Mus musculus [10]): inactive; concentration (Plasma [11]): 31000 nM; Kp [12]: 6; IP [16]: 760 nM; fraction unbound [13]: 0.09
0.46 | O=C(O)c1cc(CN2CCC(c3ccc(C(F)(F)F)cc3)CC2)c2ccccn2c1=O | 
4.3 | COc1ccc(C2CCN(Cc3cc(C(=O)O)c(=O)n4ccccc34)CC2)cc1 | 
> 100 | O=C(O)c1cc(CN2CCc3ccccc3C2C2CCCCC2)c2ccccn2c1=O (stereo not drawn) | 
0.84 | O=C(O)c1cc(CN2CCC(c3cccnc3F)CC2)c2ccccn2c1=O | 
1.4 | COc1ccc2c(c1)CCN(Cc1cc(C(=O)O)c(=O)n3ccccc13)C2 | 
1.3 | N#Cc1ccc(C2CCN(Cc3cc(C(=O)O)c(=O)n4ccccc34)CC2)cc1 | 
0.61 | N#Cc1ccc2c(c1)CCN(Cc1cc(C(=O)O)c(=O)n3ccccc13)C2 | 
0.34 | CCOC(=O)C1c2ccccc2CCN1Cc1cc(C(=O)O)c(=O)n2ccccc12 (stereo not drawn) | 
0.08 | O=C(O)c1cn(Cc2ccc3ccccc3c2)c2ccccc2c1=O | 
1.7 | O=C(O)c1cc(CN2CCC(c3ccc(F)cc3)CC2)c2ccccn2c1=O | 
30 | Cn1c(C2CCN(Cc3cc(C(=O)O)c(=O)n4ccccc34)CC2)nc2ccccc21 | 
0.91 | O=C(O)c1cc(CN2CCC(c3cccc(Cl)c3)CC2)c2ccccn2c1=O | 
0.56 | O=C(O)c1cc(CN2CCc3cc(-c4ccccc4)ccc3C2)c2ccccn2c1=O | 
0.39 | O=C(O)c1cc(CN2CCc3cc(-c4ccncc4)ccc3C2)c2ccccn2c1=O | 
0.6 | O=C(O)c1cc(CN2CCc3ccccc3C2c2cccs2)c2ccccn2c1=O (stereo not drawn) | 
1.5 | O=C(O)c1cc(CN2CCC(c3cccc(F)c3)CC2)c2ccccn2c1=O | 
1.7 | O=C(O)c1cc(CN2CCc3ccccc3C2)c2ccccn2c1=O | 
0.52 | N#Cc1ccc(N2CCN(Cc3cc(C(=O)O)c(=O)n4ccccc34)CC2)cc1 | Ratio [5]: 0.42
0.053 | O=C(O)c1cc(CN2CCc3ccccc3C2c2ccncc2)c2ccccn2c1=O (stereo not drawn) | fraction unbound [2]: 0.06; concentration [3]: 230 nM; Activity [17]: Active; concentration (Brain): 1340 nM; Ratio [5]: 0.37; concentration (Plasma [8]): 9780 nM; Kp [12]: 0.14; fraction unbound [13]: 0.04
